The source made the active and inactive calls.
Tests used:
[1] = Cytotoxicity against human HL60/A cells after 18 hrs by annexin-V labeling-based flow cytometry; format: functional, cell-based
[2] = Drug degradation at pH 7.4 assessed as release of PTL after 3 hrs; format: physicochemical; conditions: buffer, pH 7.4, 3 h
[3] = Cytotoxicity against human leukemia cells assessed as cell viability at 10 uM after 18 hrs by annexin-V labeling-based flow cytometry
[4] = Cytotoxicity against human leukemia stem/progenitor cells assessed as viable CD34+ cells at 10 uM after 18 hrs by annexin-V labeling-based flow cytometry; format: functional, CD34+ cell
HL-60 = experiment: Cytotoxicity against human HL60 cells after 18 hrs by annexin-V labeling-based flow cytometry; format: functional, cell-based; conditions: HL-60, 18 h
[5] = Cytotoxicity against human leukemia stem/progenitor cells assessed as cell viability at 5 uM after 18 hrs by annexin-V labeling-based flow cytometry; format: functional; conditions: in the assay text read “leukemia cells” for “leukemia stem/progenitor cells”, read-out: Activity
How it was run: (§1)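 Primary leukemia cells from AML patient blood were treated for 18 h in serum-free IMDM, then stained with CD34-APC and CD38-PECy7 for 30 min. After washing in cold PBS, cells were labelled with Annexin-V–FITC/PI for 15 min at room temperature and read by flow cytometry. Viability of total and CD34⁺ cells was normalized to untreated controls (mean, SD).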

[6] = Cytotoxicity against human leukemia stem/progenitor cells assessed as viable CD34+ cells at 5 uM after 18 hrs by annexin-V labeling-based flow cytometry; format: functional, CD34+ cell; how it was run: as §1
[7] = Induction of apoptosis in CD34+ leukemia stem/progenitor cells assessed as necrotic cells at 10 uM using annexin V/propidium iodide by flow cytometry; format: functional, Homo sapiens
How it was run: (§2)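 Primary AML patient cells were exposed to 10 μM compound for 18 h in IMDM, then stained with CD34-APC/CD38-PECy7. Annexin-V–FITC/PI was added and incubated for 15 min at room temperature before flow cytometry. Quadrants were defined as Q1 necrotic, Q2 late apoptotic, Q3 early apoptotic and Q4 viable.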

[8] = Cytotoxicity against human CD34+ hematopioetic stem cells at 5 uM by immunostaining method; format: cell-based
How it was run: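 Mononuclear cells were Ficoll-isolated from umbilical cord blood of a normal donor, cryopreserved, then rested in serum-free IMDM for 1 h. Cells were treated for 18 h in IMDM, stained with CD34-APC for 30 min, and labelled with Annexin-V–FITC/PI for 15 min at room temperature. Read by flow cytometry, normalized to vehicle, done in triplicate.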

[9] = Cytotoxicity against human leukemia stem/progenitor cells assessed as viable CD34+CD38- cells at 10 uM after 18 hrs by annexin-V labeling-based flow cytometry relative to control; format: functional
[10] = Induction of apoptosis in CD34+ leukemia stem/progenitor cells assessed as late apoptotic cells at 10 uM using annexin V/propidium iodide by flow cytometry; format: functional, Homo sapiens; how it was run: as §2
[11] = Cytotoxicity against human leukemia stem/progenitor cells assessed as viable CD34+ cells at 10 uM after 18 hrs by annexin-V labeling-based flow cytometry relative to control; format: functional, CD34+ cell
[12] = Induction of apoptosis in CD34+ leukemia stem/progenitor cells assessed as early apoptotic cells at 10 uM using annexin V/propidium iodide by flow cytometry; format: functional, Homo sapiens; how it was run: as §2
[13] = Reduction in colony forming units of leukemia stem/progenitor cells at 5 uM after 15 to 20 days; format: functional, Homo sapiens
How it was run: (§3)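 Mononuclear cells from AML patient […] were exposed to drug for 18 h in serum-free IMDM, then plated in triplicate in M3434 methylcellulose. Total colonies (CFC-Mix, CFC-GM, CFC-G, CFC-M, BFU-E) were scored by morphology after 15−20 days.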

Homo sapiens = experiment: Antitumor activity against human leukemia stem/progenitor cells xenografted in NOD/SCID mouse assessed as reduction of CD45+CD33+ cells in spleen compound pretreated for 18 hrs before grafting process measured after 8 weeks; format: functional, tissue-based
How it was run: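 Fresh primary AML patient cells were exposed for 18 h to saline or compound. Equal numbers of surviving cells were then injected iv into NOD/SCID mice. After 8 weeks the mice were sacrificed, and the spleen CD33⁺CD45⁺ human cells were quantified by flow cytometry, with each animal analysed individually.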

[14] = Reduction in colony forming units of leukemia stem/progenitor cells at 10 uM after 15 to 20 days; format: functional, Homo sapiens; how it was run: as §3
[15] = Induction of apoptosis in CD34+ leukemia stem/progenitor cells assessed as viable cells at 10 uM using annexin V/propidium iodide by flow cytometry; format: functional; conditions: Homo sapiens; read-out: Activity; how it was run: as §2
[16] = Antitumor activity against human leukemia stem/progenitor cells xenografted in NOD/SCID mouse assessed as survival time at 1 mg/kg, iv administered every other day total of four doses starting from 8 weeks post grafting (reference value: 43 days)
[17] = Cytotoxicity against human leukemia stem/progenitor cells assessed as viable CD34+ cells at 0.1 uM after 18 hrs by annexin-V labeling-based flow cytometry; format: functional, CD34+ cell; how it was run: as §1
[18] = Cytotoxicity against human leukemia stem/progenitor cells assessed as cell viability at 0.5 uM after 18 hrs by annexin-V labeling-based flow cytometry; format: functional; conditions: read-out: Activity; how it was run: as §1
[19] = Cytotoxicity against human leukemia stem/progenitor cells assessed as viable CD34+ cells at 0.5 uM after 18 hrs by annexin-V labeling-based flow cytometry; format: functional, CD34+ cell; how it was run: as §1
[20] = Cytotoxicity against human leukemia stem/progenitor cells assessed as cell viability at 0.1 uM after 18 hrs by annexin-V labeling-based flow cytometry; format: functional; conditions: in the assay text read “leukemia cells” for “leukemia stem/progenitor cells”, read-out: Activity; how it was run: as §1
[21] = Reduction in colony forming units of leukemia stem/progenitor cells at 0.1 uM after 15 to 20 days; format: functional, Homo sapiens; how it was run: as §3
[22] = Reduction in colony forming units of leukemia stem/progenitor cells at 0.05 uM after 15 to 20 days; format: functional, Homo sapiens; how it was run: as §3

SMILES | IC50 [1] | Drug degradation [2] | viability at 10 µM [3] | Activity [4] | IC50 (HL-60) | viability at 5 µM [5] | Activity [6] | other results
C/C1=C\CC[C@@]2(C)O[C@@H]2[C@H]2OC(=O)[C@@H](CN=[N+]=[N-])[C@@H]2CC1 | 5.9 µM | Active | 22.8% | 17.5% | 4.3 µM | 31.5% | 28.4% | –
C=C1C(=O)O[C@@H]2C3O[C@]3(C)CC/C=C(\C)CC[C@@H]12 (stereo not given in full) | 4.1 µM | – | 8.3% | 4.7% | 3.7 µM | 18% | 13.2% | Activity [7]: 0.046%; Activity [8]: Non-toxic; fold change (FC) [9]: 2.6; Activity [10]: 27.8%; fold change (FC) [11]: 3.8; Activity [12]: 60.3%; CFU [13]: 2; Activity (Homo sapiens): Active; CFU [14]: 0; viability at 10 µM [15]: 1.73%
C/C1=C\CC[C@@]2(C)O[C@@H]2[C@H]2OC(=O)[C@@H](Cn3cc(-c4ccccc4)nn3)[C@@H]2CC1 | > 100 µM | Not Active | – | – | > 50 µM | – | – | –
COc1cccc2c1C(=O)c1c(O)c3c(c(O)c1C2=O)C[C@@](O)(C(=O)CO)C[C@@H]3O[C@H]1C[C@H](N)[C@H](O)[C@H](C)O1 [DOXORUBICIN] | 6.7 µM | – | – | – | 0.05 µM | – | – | Survival [16]: 22 days; Activity [17]: 115%; viability at 0.5 µM [18]: 49.1%; Activity [19]: 49.1%; viability at 0.1 µM [20]: 37.6%; CFU [21]: 170; CFU [22]: 165

From ChEMBL document CHEMBL2202986, “Guaianolide sesquiterpene lactones, a source to discover agents that selectively inhibit acute myelogenous leukemia stem and progenitor cells” (J Med Chem, 2012)
